In ChEMBL document CHEMBL3112437, “Virtual screening reveals allosteric inhibitors of the Toxoplasma gondii thymidylate synthase-dihydrofolate reductase” (Bioorg Med Chem Lett, 2014):
Active and inactive are the calls of the source. The calls are words filed in the database; no cut-off is given here.

Experiments:
[1] = molecular target: T1, Bifunctional dihydrofolate reductase-thymidylate synthase (Toxoplasma gondii) (UniProt Q07422); assay: (§1) Inhibition of Toxoplasma gondii TS-DHFR by Michaelis-Menten plot analysis in presence of bovine serum albumin
T1 sequence (whole entry): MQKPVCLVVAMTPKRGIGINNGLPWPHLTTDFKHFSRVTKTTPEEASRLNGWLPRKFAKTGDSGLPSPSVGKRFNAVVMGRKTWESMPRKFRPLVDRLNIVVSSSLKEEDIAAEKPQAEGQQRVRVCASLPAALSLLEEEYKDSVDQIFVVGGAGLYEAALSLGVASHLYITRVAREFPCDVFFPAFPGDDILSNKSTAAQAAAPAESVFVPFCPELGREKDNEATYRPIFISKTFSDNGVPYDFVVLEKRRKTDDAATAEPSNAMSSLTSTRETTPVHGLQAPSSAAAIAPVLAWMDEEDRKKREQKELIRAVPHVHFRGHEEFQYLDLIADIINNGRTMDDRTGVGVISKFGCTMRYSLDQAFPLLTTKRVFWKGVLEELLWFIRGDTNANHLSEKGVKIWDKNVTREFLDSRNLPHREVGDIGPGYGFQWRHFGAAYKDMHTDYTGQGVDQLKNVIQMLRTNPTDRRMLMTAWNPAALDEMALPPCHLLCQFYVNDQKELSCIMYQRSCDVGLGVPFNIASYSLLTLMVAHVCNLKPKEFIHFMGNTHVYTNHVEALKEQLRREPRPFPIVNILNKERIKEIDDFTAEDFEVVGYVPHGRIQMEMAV
Outline: (§2)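 Promiscuity (aggregation) check: TgTS-DHFR was preincubated with 0.1 mg/mL BSA before inhibitor was added. TS inhibitory potency was then determined.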

[2] = molecular target: T2, Bifunctional dihydrofolate reductase-thymidylate synthase (Toxoplasma gondii, UniProt Q07422); assay: Inhibition of Toxoplasma gondii TS-DHFR using methylenetetrahydrofolate/dUMP as sustrate preincubated for 10 mins followed by substrate addition
T2 sequence (Q07422 whole entry): T1 sequence (whole entry)
Outline: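 T. gondii TS activity at varying compound concentrations. Compound was mixed with apo TS-DHFR, with no dUMP preincubation. Data were fit to a Michaelis-Menten curve to give IC50. Points in duplicate; SD between repeats.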

[3] = molecular target: T2, Bifunctional dihydrofolate reductase-thymidylate synthase; assay: Inhibition of Toxoplasma gondii TS-DHFR using methylenetetrahydrofolate/dUMP as sustrate
Outline: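 T. gondii TS-DHFR was preincubated with dUMP before compound was added. TS activity was measured across varying compound concentrations. Data were fit to a Michaelis-Menten curve for IC50. Duplicate points; SD between repeats.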

[4] = molecular target: T3, Dihydrofolate reductase (Homo sapiens) (UniProt P00374); assay: Inhibition of DHFR (unknown origin)
T3 sequence (whole entry): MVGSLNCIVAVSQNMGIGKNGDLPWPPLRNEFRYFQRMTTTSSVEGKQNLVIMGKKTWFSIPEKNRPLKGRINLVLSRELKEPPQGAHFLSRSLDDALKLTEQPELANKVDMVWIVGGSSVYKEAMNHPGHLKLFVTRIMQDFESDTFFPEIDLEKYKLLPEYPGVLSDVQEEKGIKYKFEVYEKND

[5] = molecular target: T1, Bifunctional dihydrofolate reductase-thymidylate synthase (Toxoplasma gondii); assay: Mixed type inhibition of Toxoplasma gondii TS-DHFR using dUMP as substrate at 25 uM by Michaelis-Menten plot analysis
[6] = molecular target: T2, Bifunctional dihydrofolate reductase-thymidylate synthase; assay: as §1; outline: as §2
[7] = molecular target: T1, Bifunctional dihydrofolate reductase-thymidylate synthase (Toxoplasma gondii); assay: Noncompetitive inhibition of Toxoplasma gondii TS-DHFR using methylenetetrahydrofolate as substrate at 25 uM by Michaelis-Menten plot analysis

Row | inhibition [4] | SMILES | inhibition [1] | IC50 [2] [µM] | IC50 [3] [µM] | inhibition [5] | IC50 [6] [µM] | inhibition [7]
1 | – | O=C(Nc1ccccc1)OCc1ccc(-c2cc(C(F)(F)F)cc(C(F)(F)F)c2)o1 | inactive | 54 | 190 | – | – | –
2 | inactive | COC(=O)Nc1nc2cc(-c3nnc(O)c4ccccc34)ccc2[nH]1 | – | 51 | 142 | Active | 139 | Active
